In ChEMBL document CHEMBL5058577, “EUbOPEN Chemogenomics Library 2 (Multiplex)” (2022):

Test system: Fibroblast
Assay: Multiplex assay against human fibroblast
Assay type: toxicity, cell-based
Outline: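 Live cells carried four stains from seeding: Hoechst33342, BioTracker Green Microtubule Cytoskeleton Dye, MitoTracker Red and Annexin V Alexa Fluor 680. They were imaged on a CQ1 microscope at 37°C and 5% CO2 after compound addition. Using CellPathfinder machine-learning gating, cells were split into Hoechst high-intensity objects or normal cells, normal cells into healthy, pyknosed or fragmented nuclei, and pyknosed cells into mitotic or apoptotic; tubulin, mitochondrial-mass and membrane-permeability phenotypes are per cents of healthy-nucleus cells.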

[1] = 12 h, 1 µM, compound concentration 1 uM, replicate 1
[2] = 12 h, 1 µM, compound concentration 1 uM, replicate 2
[3] = 12 h, 10 µM, compound concentration 10 uM, replicate 1
[4] = 12 h, 10 µM, compound concentration 10 uM, replicate 2
[5] = 24 h, 1 µM, compound concentration 1 uM, replicate 1
[6] = 24 h, 1 µM, compound concentration 1 uM, replicate 2
[7] = 24 h, 10 µM, compound concentration 10 uM, replicate 1
[8] = 24 h, 10 µM, compound concentration 10 uM, replicate 2
[9] = 48 h, 1 µM, compound concentration 1 uM, replicate 1
[10] = 48 h, 1 µM, compound concentration 1 uM, replicate 2
[11] = 48 h, 10 µM, compound concentration 10 uM, replicate 1
[12] = 48 h, 10 µM, compound concentration 10 uM, replicate 2

COCCCN1CCC(NC(=O)c2cc(Cl)c(N)c3c2OCC3)CC1 [PRUCALOPRIDE]
Population Apoptotic (%) [1]: 33% | Population Fragmented Nuclei (%) [1]: 20% | Population Healthy Nuclei (%) [1]: 62% | Population Hoechst High Intensity Objects (%) [1]: 3% | Population Membrane Permeable-Phenotype (%) [1]: 0% | Population Mitochondria Different-Phenotype (%) [1]: 3% | Population Mitotic Cells (%) [1]: 66% | Population Normal (%) [1]: 96% | Population Pyknosed Nuclei (%) [1]: 16% | Population Tubulin-Different-Phenotype (%) [1]: 30% | Total Cell Count [1]: 132 | Population Apoptotic (%) [2]: 48% | Population Fragmented Nuclei (%) [2]: 31% | Population Healthy Nuclei (%) [2]: 48% | Population Hoechst High Intensity Objects (%) [2]: 4% | Population Membrane Permeable-Phenotype (%) [2]: 5% | Population Mitochondria Different-Phenotype (%) [2]: 8% | Population Mitotic Cells (%) [2]: 52% | Population Normal (%) [2]: 95% | Population Pyknosed Nuclei (%) [2]: 20% | Population Tubulin-Different-Phenotype (%) [2]: 51% | Total Cell Count [2]: 130 | Population Apoptotic (%) [3]: 30% | Population Fragmented Nuclei (%) [3]: 12% | Population Healthy Nuclei (%) [3]: 66% | Population Hoechst High Intensity Objects (%) [3]: 0% | Population Membrane Permeable-Phenotype (%) [3]: 1% | Population Mitochondria Different-Phenotype (%) [3]: 7% | Population Mitotic Cells (%) [3]: 70% | Population Normal (%) [3]: 99% | Population Pyknosed Nuclei (%) [3]: 20% | Population Tubulin-Different-Phenotype (%) [3]: 31% | Total Cell Count [3]: 144 | Population Apoptotic (%) [4]: 35% | Population Fragmented Nuclei (%) [4]: 28% | Population Healthy Nuclei (%) [4]: 46% | Population Hoechst High Intensity Objects (%) [4]: 11% | Population Membrane Permeable-Phenotype (%) [4]: 7% | Population Mitochondria Different-Phenotype (%) [4]: 3% | Population Mitotic Cells (%) [4]: 64% | Population Normal (%) [4]: 88% | Population Pyknosed Nuclei (%) [4]: 25% | Population Tubulin-Different-Phenotype (%) [4]: 55% | Total Cell Count [4]: 153 | Population Apoptotic (%) [5]: 48% | Population Fragmented Nuclei (%) [5]: 20% | Population Healthy Nuclei (%) [5]: 57% | Population Hoechst High Intensity Objects (%) [5]: 2% | Population Membrane Permeable-Phenotype (%) [5]: 0% | Population Mitochondria Different-Phenotype (%) [5]: 3% | Population Mitotic Cells (%) [5]: 51% | Population Normal (%) [5]: 97% | Population Pyknosed Nuclei (%) [5]: 21% | Population Tubulin-Different-Phenotype (%) [5]: 25% | Total Cell Count [5]: 136 | Population Apoptotic (%) [6]: 72% | Population Fragmented Nuclei (%) [6]: 36% | Population Healthy Nuclei (%) [6]: 49% | Population Hoechst High Intensity Objects (%) [6]: 7% | Population Membrane Permeable-Phenotype (%) [6]: 7% | Population Mitochondria Different-Phenotype (%) [6]: 4% | Population Mitotic Cells (%) [6]: 27% | Population Normal (%) [6]: 92% | Population Pyknosed Nuclei (%) [6]: 14% | Population Tubulin-Different-Phenotype (%) [6]: 50% | Total Cell Count [6]: 138 | Population Apoptotic (%) [7]: 63% | Population Fragmented Nuclei (%) [7]: 10% | Population Healthy Nuclei (%) [7]: 74% | Population Hoechst High Intensity Objects (%) [7]: 6% | Population Membrane Permeable-Phenotype (%) [7]: 1% | Population Mitochondria Different-Phenotype (%) [7]: 6% | Population Mitotic Cells (%) [7]: 36% | Population Normal (%) [7]: 93% | Population Pyknosed Nuclei (%) [7]: 15% | Population Tubulin-Different-Phenotype (%) [7]: 30% | Total Cell Count [7]: 128 | Population Apoptotic (%) [8]: 30% | Population Fragmented Nuclei (%) [8]: 24% | Population Healthy Nuclei (%) [8]: 57% | Population Hoechst High Intensity Objects (%) [8]: 5% | Population Membrane Permeable-Phenotype (%) [8]: 11% | Population Mitochondria Different-Phenotype (%) [8]: 3% | Population Mitotic Cells (%) [8]: 69% | Population Normal (%) [8]: 94% | Population Pyknosed Nuclei (%) [8]: 18% | Population Tubulin-Different-Phenotype (%) [8]: 56% | Total Cell Count [8]: 148 | Population Apoptotic (%) [9]: 50% | Population Fragmented Nuclei (%) [9]: 25% | Population Healthy Nuclei (%) [9]: 60% | Population Hoechst High Intensity Objects (%) [9]: 4% | Population Membrane Permeable-Phenotype (%) [9]: 2% | Population Mitochondria Different-Phenotype (%) [9]: 3% | Population Mitotic Cells (%) [9]: 50% | Population Normal (%) [9]: 95% | Population Pyknosed Nuclei (%) [9]: 14% | Population Tubulin-Different-Phenotype (%) [9]: 38% | Total Cell Count [9]: 146 | Population Fragmented Nuclei (%) [10]: 36% | Population Healthy Nuclei (%) [10]: 49% | Population Hoechst High Intensity Objects (%) [10]: 2% | Population Membrane Permeable-Phenotype (%) [10]: 3% | Population Mitochondria Different-Phenotype (%) [10]: 6% | Population Normal (%) [10]: 97% | Population Pyknosed Nuclei (%) [10]: 13% | Population Tubulin-Different-Phenotype (%) [10]: 53% | Total Cell Count [10]: 132 | Population Apoptotic (%) [11]: 64% | Population Fragmented Nuclei (%) [11]: 22% | Population Healthy Nuclei (%) [11]: 66% | Population Hoechst High Intensity Objects (%) [11]: 2% | Population Membrane Permeable-Phenotype (%) [11]: 1% | Population Mitochondria Different-Phenotype (%) [11]: 6% | Population Mitotic Cells (%) [11]: 35% | Population Normal (%) [11]: 97% | Population Pyknosed Nuclei (%) [11]: 10% | Population Tubulin-Different-Phenotype (%) [11]: 38% | Total Cell Count [11]: 136 | Population Apoptotic (%) [12]: 62% | Population Fragmented Nuclei (%) [12]: 34% | Population Healthy Nuclei (%) [12]: 48% | Population Hoechst High Intensity Objects (%) [12]: 6% | Population Membrane Permeable-Phenotype (%) [12]: 7% | Population Mitochondria Different-Phenotype (%) [12]: 7% | Population Mitotic Cells (%) [12]: 37% | Population Normal (%) [12]: 93% | Population Pyknosed Nuclei (%) [12]: 17% | Population Tubulin-Different-Phenotype (%) [12]: 57% | Total Cell Count [12]: 146
